# p97 inhibitor: blocks human p97 ATPase activity; inhibition, % at 8 µM; recombinant p97 ATPase, Kinase-Glo ATP luminescence, 3 h; P55072; 220,000 compounds, 0.42% hits; AID 1481; in the data active means inhibition above about 15%;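 further: 0% = DMSO vehicle and 100% = wells lacking enzyme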
# TNF death inh: blocks TNF-alpha induced death of Jurkat FADD-/- cells; Jurkat FADD-/- TNF necroptosis rescue, ATP luminescence, 24 h; 0 = TNF only, 100 = no-TNF cells; activation (protection from cell death), % at 10 µM; 220,000 compounds, 0.068% hits; AID 463075;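 active means activation, meaning protection from cell death, of at least 50% relative to plate controls; inactive means activation below 50%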;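 further: necroptosis triggered by 40 ng/mL TNF-alpha added together with compound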
# Wee1 degr inh: human Wee1 degradation inhibition, primary screen | HeLa Luc-Wee1K328M stability, luciferase luminescence; 100% = proteasome inhibitor MG132 effect | reporter increase, % at 5 µM | 220,000 compounds, 1.2% hits;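 active means activation above the mean of all tested compounds plus 3 SD, set per screening run, cut at about 8.8% in these data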;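 further: cells exposed to compound for 20 h before luminescence read; 0% = DMSO alone and 100% = MG132 at 30 µM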
# Target sequence (P30291 whole entry K328M): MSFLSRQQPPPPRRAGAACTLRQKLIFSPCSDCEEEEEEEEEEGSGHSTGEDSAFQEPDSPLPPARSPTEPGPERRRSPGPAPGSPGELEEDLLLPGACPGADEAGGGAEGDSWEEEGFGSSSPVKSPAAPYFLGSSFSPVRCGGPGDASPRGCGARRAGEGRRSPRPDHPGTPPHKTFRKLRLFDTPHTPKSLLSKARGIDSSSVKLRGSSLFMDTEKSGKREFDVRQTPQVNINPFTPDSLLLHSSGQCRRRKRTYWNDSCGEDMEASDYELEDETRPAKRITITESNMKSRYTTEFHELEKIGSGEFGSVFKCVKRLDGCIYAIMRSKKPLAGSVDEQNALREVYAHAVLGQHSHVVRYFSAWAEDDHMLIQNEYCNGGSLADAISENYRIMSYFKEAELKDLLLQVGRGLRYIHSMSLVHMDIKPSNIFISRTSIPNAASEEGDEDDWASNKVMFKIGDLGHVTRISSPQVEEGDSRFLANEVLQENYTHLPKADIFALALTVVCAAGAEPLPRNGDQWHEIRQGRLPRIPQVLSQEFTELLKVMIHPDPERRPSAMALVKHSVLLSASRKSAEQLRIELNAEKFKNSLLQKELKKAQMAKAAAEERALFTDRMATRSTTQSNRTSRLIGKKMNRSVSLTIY
# RBBP9 inh: blocks human serine hydrolase RBBP9. O75884. recombinant RBBP9, FP-Rh probe fluorescence polarization. inhibition, % at 7.94 µM. 220,000 compounds, 0.2% hits. AID 1515;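 active means inhibition above the campaign mean of all tested compounds plus 3 SD, cut at about 14% in these data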;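 further: plate controls were DMSO wells with RBBP9 for no effect and wells lacking RBBP9 protein for full effect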
#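 Test system: recombinant human RBBP9; Timing: 30 min then 45 min, 25 °C; Detection: fluorescence polarization; Control set: RBBP9 with DMSO as uninhibited control, no-protein wells as full inhibition; Compound dosing: one concentration, 7.94 µM nominal, 0.794% DMSO; Probe or stimulus: FP-Rh activity-based probe, 375 nM before mixing.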
# L929 necroptosis: blocks zVAD induced death of L929 cells | L929 zVAD necroptosis rescue, ATP luminescence, 24 h; with zVAD 60 µM | viability rescue, % at 10 µM | 220,000 compounds, 0.38% hits;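 active means activation, scaled between plate controls, above about 75%, limit read from the data; inactive means activation under that limit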;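 further: 0% = zVAD with DMSO and 100% = DMSO alone without zVAD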
# M18AAP inhibitor: PfM18AAP enzyme inhibition. recombinant PfM18AAP, H-Glu-NHMec fluorogenic cleavage. inhibition, % at 7.35 µM. 290,000 compounds, 1.2% hits;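 active means inhibition above the campaign mean inhibition over all tested compounds plus 3 SD, cut at about 28% in these data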;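 further: 0% = plate median of test compound wells and 100% = 2 mM ZnCl2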
# p97 inh conf: human p97 ATPase inhibition, confirmation. 760 compounds, 44% hits. inhibition, % at 8 µM. AID 1517. recombinant p97 ATPase, Kinase-Glo ATP luminescence. shares compounds with p97 inhibitor;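 active means percent inhibition of p97 ATPase above a set limit, the primary screen's mean plus 3 SD, cut at about 15% in these data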;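 further: 0% = DMSO wells and 100% = wells lacking p97 protein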
# Numbers without * were called inactive; . = not tested or not shown. Shown are actives, neighbours in structure and some others; about 2.7% of the full set was active somewhere.
SMILES,p97 inhibitor,TNF death inh,Wee1 degr inh,RBBP9 inh,L929 necroptosis,M18AAP inhibitor,p97 inh conf
CCCCn1[nH]c(-c2ccccc2)cc1=O,21*,2,-1,-8,1,30*,6
O=C(CCl)Nc1nc(-c2ccco2)c(-c2ccco2)s1,18*,-1,-1,-4,1,36*,42*
Cc1cccc(NC(=S)N(C)C)c1C,5,1,1,-11,0,-12,.
O=C1/C(=C/c2c[nH]c3ccccc23)CCC/C1=C\c1c[nH]c2ccccc12,29*,4,0,4,47,13,23*
CCN(C(=O)CSc1ccc2c(c1)OCCO2)C1CCS(=O)(=O)C1 (centres undefined),2,-1,-2,-1,1,6,.
O=c1c2c(nc3nc(NCc4cccc5ccccc45)[nH]n13)CCC2,10,1,3,0,1,-1,.
COc1ccccc1CN1C(=O)C2CC=CCC2C1=O (centres undefined),7,1,-1,-12,0,5,.
S=C(Nc1ccc(Cl)c(Cl)c1)N1CCN(c2ccccn2)CC1,.,.,.,.,.,7,.
CCC(NC(=O)Nc1cc(C)on1)(C(F)(F)F)C(F)(F)F,2,3,3,0,1,5,.
NC(=O)N/N=C/c1cc(Br)ccc1OC(=O)c1ccccc1,16*,0,4,2,1,7,23*
O=C(NNc1c(Cl)cccc1Cl)c1c(F)cccc1Cl,1,1,0,-12,0,-1,.
COc1ccc(/C=C2/C(=O)N(Cc3ccccc3)N=C2C)cc1,33*,0,1,0,1,7,5
CC1=Nc2ccccc2/C1=C/c1c(N)n2c(S(=O)(=O)CC(C)C)nsc2nc1=O,18*,0,-1,-11,-1,-7,39*
O=C(Nc1ccc(S(=O)(=O)Nc2nccs2)cc1)C1CCCCC1,5,1,-2,2,5,2,.
NNC(=O)CNC(=O)CNS(=O)(=O)c1ccccc1,8,1,-2,-2,2,3,.
COc1ccc(NC(=O)CSc2nnc(Cn3nnc4ccccc43)n2C)cc1,4,0,-2,4,1,-2,.
CN(C)c1ccc(P(=O)(OCc2ccccc2)C(O)c2ccccc2)cc1 (centres undefined),-1,-2,8,-4,1,3,.
O=C(CSc1cccc(C(F)(F)F)c1)Nc1cc(S(=O)(=O)N2CCCC2)ccc1Cl,-3,1,-2,-8,0,-1,.
CCN1/C(=C2\C(=O)N(C)C(=S)N2C)C=Cc2ccccc21,0,-6,-3,-7,0,13,.
CN(C)C=NC(=O)c1cn(-c2ccc(F)cc2)c(=O)c2ccccc12,16*,-4,0,-7,1,-3,2
CCc1csc(CCNC(=O)C2CCC(=O)N(Cc3cccc(C(F)(F)F)c3)C2)n1 (centres undefined),.,.,.,.,.,-1,.
CNC(=O)/C(C#N)=c1\s/c(=C/C(=O)OC)c(=O)n1-c1ccccc1,2,0,0,-7,0,23,.
N=C1/C(=C\c2coc3ccc(O)cc3c2=O)C(=O)N=C2SC=CN12,28*,-5,2,3,2,49*,24*
O=C(N[C@@H](Cc1ccccc1)C(=O)OCc1ccccc1)c1nc[nH]c1C(=O)NCc1ccccc1,17*,2,3,-16,1,-3,20*
Cc1ccc(CNC(=O)C(=O)NCC2OCCCN2S(=O)(=O)c2ccc(F)cc2)cc1 (centres undefined),.,.,.,.,.,-2,.
SMILES,p97 inhibitor,TNF death inh,Wee1 degr inh,RBBP9 inh,L929 necroptosis,M18AAP inhibitor,p97 inh conf
Cc1ccc(CNC(=O)C2CCC(=O)N2C(C)C)cc1 (centres undefined),.,.,.,.,.,-4,.
Cc1ccc(S(=O)c2ccc(NC(=O)C3CC3)cc2C#N)cc1 (centres undefined),17*,-3,2,-4,-1,6,3
Cn1c(-c2ccccc2)c(C(=O)CCl)c2ccccc21,34*,-18,-1,4,45,7,34*
N=C1/C(=C/c2coc3ccccc3c2=O)C(=O)N=C2SC(c3ccco3)=NN12,16*,2,-4,5,1,29*,19*
Cc1ccc(Nc2nc3ccccc3s2)c(C)c1,-2,28,7,7,1,4,.
CC1CCCCN1C(=O)COC(=O)/C=C/c1ccc2ccccc2n1 (centres undefined),-1,0,-5,-10,9,2,.
CCOC(=O)NC(NC(=O)OCC)C(=O)c1ccccc1,1,1,0,-6,0,-11,.
FC(F)(F)c1nnc2c(Sc3ccccn3)nc3ccccc3n12,19*,-13,-2,2,1,-3,6
O=C(O)CCC(=O)c1ccc2ccc3cccc4ccc1c2c34,19*,2,2,3,0,-1,25*
Cc1ccc2c(C(=O)CCl)c(C)[nH]c2c1,36*,-28,3,-5,-1,2,40*
COc1ccc(/C(N)=C/C(=O)C(C)(C)C)cc1,34*,-1,-2,-6,0,-1,-2
O=C(O)C1CSC(c2ccc(O)c([N+](=O)[O-])c2)N1 (centres undefined),16*,1,-2,0,-1,10,7
Cc1csc2nc(SCC(=O)N3CCN(c4ccccc4)CC3)[nH]c(=O)c12,.,.,.,.,.,3,.
COCCn1c(N)c(N(Cc2ccccc2)C(=O)Cc2c(Cl)cccc2Cl)c(=O)[nH]c1=O,2,0,-3,3,1,-9,.
O=C1NCCCC2c3cc(O)c4ccccc4c3OC12N1CCCCC1 (centres undefined),34*,-6,-3,-4,20,10,14
CC1=Nc2ccccc2/C1=C/c1c(N)n2c(S(=O)(=O)C(C)C)nsc2nc1=O,22*,0,3,-3,-1,13,36*
Cc1sc(NC(=O)/C=C/c2ccc(C(C)C)cc2)c(C#N)c1C,0,0,0,-2,0,0,.
C1CCN(Cc2nnnn2CC2CCCO2)CC1 (centres undefined),-1,2,3,-8,1,0,.
CC1=NN(c2ccccc2)C(=O)/C1=C/c1cccs1,17*,0,3,2,1,18,7
O=C(CSc1nc2ccc([N+](=O)[O-])cc2s1)c1ccc2ccccc2c1,17*,1,-1,-4,0,-14,8
Cc1ccc(C(=O)c2c(C)oc3c2C(=O)C(=O)c2ccccc2-3)cc1,22*,-14,-2,-12,14,15,20*
Cc1cc(/C=N/NC(=O)c2ccncc2)c(C)n1-c1ccccc1,-2,-3,-1,-2,.,2,.

# Screens as filed in PubChem BioAssay.
